# FXN GAA850 act: FXN promoter activators, primary screen, cell-based, luciferase luminescence, HEK293 lucGAA850; activation, % at 6 µM; AID 540364, 2011; 360,000 tested, 0.56% active; HEK293 lucGAA850 FXN promoter luciferase reporter, 24 h; percent of 10 µM SAHA response;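 active = activation above the average of all compounds screened plus 3 SD, cutoff fixed separately per campaign, cut at about 7.5% in these data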
# MC4R barr agon: MC4R agonists recruiting beta-arrestin, primary screen, cell-based, luminescence, agonist arm of biased-ligand search | U2OS MC4R beta-arrestin complementation; percent of melanotan II response, DMSO zero | activation, % at 8.9 µM | 360,000 tested, 0.98% active | AID 540308, 2011;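 active = activation above a per-plate cutoff, the mean activation of sample wells on that plate plus 3 SD, cut at about 8% in these data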
# Target sequence (P32245 whole entry, looked up): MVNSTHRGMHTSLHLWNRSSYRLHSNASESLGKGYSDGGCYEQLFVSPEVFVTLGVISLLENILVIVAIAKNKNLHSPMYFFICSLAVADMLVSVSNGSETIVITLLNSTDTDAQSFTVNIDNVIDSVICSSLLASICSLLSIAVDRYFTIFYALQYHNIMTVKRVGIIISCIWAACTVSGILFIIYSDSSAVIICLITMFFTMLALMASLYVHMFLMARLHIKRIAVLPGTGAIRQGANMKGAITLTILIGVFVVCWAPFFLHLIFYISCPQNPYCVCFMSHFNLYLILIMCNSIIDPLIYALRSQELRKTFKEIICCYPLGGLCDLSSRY
# m5-HT2A agonist: mouse Htr2a agonists via beta-arrestin recruitment, primary screen, cell-based, luminescence; 5-hydroxytryptamine receptor 2A (Mus musculus), P35363; CHO-K1 mHTR2A beta-arrestin complementation; percent of 30 µM serotonin response; activation, % at 7.6 µM; 360,000 tested, 0.66% active; AID 624169, 2012;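 active = activation above a run cutoff, the mean activation of all tested compounds plus 3 SD, cut at about 14% in these data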
# AHR act: AHR activators, primary screen, cell-based, luminescence, luciferase reporter, human; AID 2796, 2010; 320,000 tested, 2.5% active; activation, % at 5 µM; AHR-responsive luciferase reporter cells; in the data active = activation above about 47%
# MC4R antagonist: MC4R antagonists of cAMP signaling, primary screen, cell-based, TR-FRET, antagonist arm of biased-ligand search. Melanocortin receptor 4 (Homo sapiens), P32245. MC4R-expressing cells, MTII-stimulated cAMP, LANCE TR-FRET. inhibition, % at 6.5 µM. 360,000 tested, 0.48% active;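 active = inhibition above its plate's cutoff, the mean of tested wells on that plate plus 3 SD, cut at about 29% in these data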
#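 System: U2OS-MC4R stable cell line; Technique: Eu-cAMP/anti-cAMP TR-FRET, emission 671 nm; Repeats: single well per compound; Also added: Melanotan II; Dosing: one concentration, 6.5 µM nominal; Schedule: 30-min compound, 1-h challenge, 1-h detection, room temperature.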
# Numbers stand for hits; – = inactive; · = no result shown. In the library only some 4.7% were active in any assay of this set; here they are far more common.
SMILES,FXN GAA850 act,MC4R barr agon,m5-HT2A agonist,AHR act,MC4R antagonist
Cc1nnc(-c2cccc(Br)c2)c2cn(-c3ccccc3)nc12,–,–,–,48,–
Cc1[nH]c2ccccc2c1C(=O)C(=O)N1CCCc2ccccc21,–,–,–,–,–
COc1cccc(OCCn2c(C)c(/C=N/n3cnnc3)c3ccccc32)c1,–,9.7,–,–,–
Cc1ccc(S(=O)(=O)Nc2ccc(O)c3ccccc23)c(C)c1,–,–,–,·,–
Cc1cccc(/C(N)=N/OC(=O)c2ccc(Br)o2)c1,–,–,–,71.0,–
O=c1cnn([C@@H]2O[C@H](CO)[C@@H](O)[C@H]2O)c(=O)[nH]1,–,–,22,–,–
COc1ccc(/C=N/NC(=O)c2ccncc2)cc1OC,–,–,–,–,–
Clc1c(Cl)c(Cl)c2n[nH]nc2c1Cl,–,–,18,–,–
Cc1ccc(CNc2ccc3c(c2)nc(C)n3C)cc1,–,–,–,57,–
Cc1ccccc1/C=N\NC(=O)c1csnn1,–,–,–,51,–
Cc1ccc(C(=O)Nc2ccccc2Oc2ccccc2)cc1[N+](=O)[O-],–,–,–,74,–
Cn1nc(-c2ccccc2)cc1NS(=O)(=O)c1ccc(C#N)cc1,–,–,–,–,–
CC1CCCC(NC(=O)C2COc3ccccc3O2)C1C (stereo not given),–,–,–,–,–
COc1ccc(/C(N)=N/OC(=O)C2CCCCC2)cc1,–,–,–,–,–
Fc1ccc2nc(Nc3nc4c(F)cccc4s3)sc2c1,–,–,–,61.5,–
Cc1ccc(CNCc2cc3c(C(C)(C)C)nn(-c4ccccc4)c3[nH]c2=O)cc1,–,8.9,–,–,–
CN(CC(=O)NCC(=O)Nc1ccc(F)cc1)CC(=O)Nc1ccc(Cl)c(C(F)(F)F)c1,–,–,–,·,–
c1cncc(-c2nnc(-c3ccco3)o2)c1,–,–,–,–,–
Cc1ccc(C(=O)OC(C)C(=O)NC(C)CCc2ccccc2)o1 (stereo not given),–,–,–,–,–
O=C(COC(=O)CNC(=O)c1ccc(Cl)c([N+](=O)[O-])c1)NC(=O)CN1CCCC1=O,–,–,–,–,–
CCOC(=O)c1c(C)[nH]c2ccc(O)cc12,–,–,–,65,–
COc1ccc(CCNC(=O)C(=O)c2c[nH]c3ccccc23)cc1OC,–,–,–,·,–
CNc1cncc(-c2ccc(CN3CCOCC3)cc2)n1,–,–,–,·,–
COc1ccc(CCN=C(N)C(C)c2ccccc2)cc1OC (stereo not given),–,–,–,–,–
O=[N+]([O-])c1cccc(C(=Nc2cccc(Cl)c2)NO)c1,–,–,–,88.5,–
SMILES,FXN GAA850 act,MC4R barr agon,m5-HT2A agonist,AHR act,MC4R antagonist
COc1ccccc1NC(=O)NC(=O)c1ccccc1,–,8.8,–,48.8,–
CCOC(=O)c1c(NC(=O)c2nn(CC)cc2Br)sc(C)c1C,–,–,–,–,–
CCCCOCCCNC(=O)C[C@@H]1C[C@@]2(C(=O)OC)CC(C)(C)CC=C2N(Cc2ccccc2)C1=O,·,·,–,·,·
C#CCNC(=O)C1=C[C@@H](c2cn(C(C)=O)c3ccccc23)C[C@@H](OCc2ccc(CO)cc2)O1,–,–,–,47,–
CCC1Nc2ccccc2-c2nnc(SC)nc2O1 (stereo not given),–,–,–,–,–
Cc1ccc(C(=O)NCC(=O)OCc2c(F)cccc2Cl)cc1,–,–,–,–,–
COc1cc(Cl)c(CN2CCCC(CO)(Cc3cccc(Cl)c3)C2)cc1OC (stereo not given),–,–,–,–,–
O=C(NCc1ccccc1F)C1CCCN(c2cnccn2)C1 (stereo not given),–,–,–,–,–
C/C(=N\Nc1nc2ccccc2[nH]1)c1ccccn1,–,–,–,–,–
COc1cccc(-c2csc(N3CCN(CC(=O)NNC(=O)c4ccc(Br)cc4)CC3)n2)c1,–,10.0,–,–,–
Cc1ccc(NC(=O)c2ccc(Cl)c(N3C(=O)C=CC3=O)c2)cc1,–,–,–,–,55
O=c1[nH]c2ccccc2cc1-c1noc(-c2cccnc2)n1,–,–,–,73.0,–
Cc1ccc(-n2c(CNc3ccc(F)cc3)nnc2SCC(=O)O)cc1,–,–,–,–,–
Cc1cc(C)c2sc(N(CCN(C)C)C(=O)CCS(=O)(=O)c3ccccc3)nc2c1,–,9.2,–,–,–
O=C(CSc1nccn1-c1ccc(Cl)cc1)Nc1ccc2c(c1)OCO2,–,–,–,53,–
Cc1ccc2nc(C)cc(Nc3ccc4c(c3)OCCO4)c2c1,–,–,–,69.4,–
Cc1csc(NC(=O)c2ccc3ccccc3n2)n1,–,–,–,74,–
CC1(C(=O)NCc2ccco2)Cc2c(-c3cccc(C(N)=O)c3)ccnc2O1 (stereo not given),–,–,–,·,–
Cn1ccc2c(-c3cccnc3)cc3c(c21)C1CCC3O1 (stereo not given),·,·,–,·,·
Cc1cccc(C)c1NC(=O)CN(C)C(=O)c1ccc(OCc2ccccc2)cc1,–,–,–,·,–
CC(=O)N(CCc1cccc(C)c1)Cc1cc2cc(C)ccc2[nH]c1=O,–,–,–,49.1,–
CCN(C(=O)c1cc2c(=O)[nH]c3ccc(C)cc3c2s1)c1cccc(C)c1,–,–,–,–,–
Cc1ccc(S(=O)(=O)N2CCCCC2)cc1NC(=O)c1ccc(Cl)nc1,–,–,–,74.5,–
COc1ccc(/C=N/Nc2nncc3ccccc23)cc1,–,–,–,48,–
CCOc1ccccc1NC(=O)c1ccc2nc[nH]c2c1,–,–,–,–,–
SMILES,FXN GAA850 act,MC4R barr agon,m5-HT2A agonist,AHR act,MC4R antagonist
COc1ccc(C(=O)Nc2ccnn2C2CCN(C(=O)c3cc(C)on3)CC2)cc1,–,–,–,–,–
CCOC(=O)c1oc2ccc(Br)cc2c1COC(=O)C1=COCCO1,–,–,–,–,–
COc1ccc(C[C@H]2CN3C(=NC[C@@H]3Cc3ccccc3)N2CCNC(=O)c2ccc(C)c(Br)c2)cc1,–,23,–,–,–
O=C(CSC1=NCCS1)Nc1ccc(F)cc1,–,–,–,–,–
COc1ccccc1NS(=O)(=O)c1cccc(NC(=O)c2cncc(Br)c2)c1,–,–,–,–,–
Cc1nn(-c2cccc(C(F)(F)F)c2)c(=O)c2ccccc12,–,–,–,50,–
Cc1ccc2c(c1)/C(=C/c1ccccc1F)C(=O)N2,–,–,–,68,–
O=C(N/N=C/c1ccc2cccc(OCc3ccccc3)c2n1)c1ccc(Br)cc1,–,–,–,68.6,–
COC(=O)c1sc(-c2ccccc2)cc1NC(=O)C1CC1,–,–,–,–,–

# Screening data (PubChem)
